Source: ChEMBL document CHEMBL1154890, “Synthesis, cytotoxicity, antiviral activity and interferon inducing ability of 6-(2-aminoethyl)-6H-indolo[2,3-b]quinoxalines” (Eur J Med Chem, 2010)

Tests used:
[1] = Cytotoxicity against pig EPT cells after 24 to 48 hrs; format: cell-based, Sus scrofa; settings: for CC50: EPT cells; for pCC50: ept
Outline: (§1)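 Monolayers at 37 °C, 5% CO₂; growth medium (L929: Eagle's MEM, EPT: Medium 199; both with 10% calf embryo serum and kanamycin, plus glutamine for L929) replaced by maintenance medium with 5% newborn calf serum holding compound at 1–1000. Read at 24–48 h after 0.5% crystal violet/70% ethanol staining, 540/620 nm. CC₅₀ = 50% monolayer destruction, given as −lg (M), confidence interval at P < 0.05.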

[2] = (§2) Cytotoxicity against mouse L929 cells after 24 to 48 hrs; format: cell-based; settings: L929 cells; outline: as §1
[3] = Selectivity index, CC50 for […] EPT cells to IC50 for Vesicular stomatitis virus treated immediately after viral infection; format: functional
Outline: (§3)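 SI = CC₅₀/IC₅₀ for each cell line and each regimen (treatment 24 h before or immediately after VSV infection). For CC₅₀, the medium on EPT or L929 monolayers was replaced with maintenance medium containing 5% newborn calf serum plus compound at 1–1000. After 24–48 h at 37 °C, 5% CO₂, cells were stained with 0.5% crystal violet in 70% ethanol and read at 540/620. CC₅₀ is the concentration giving 50% monolayer destruction.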

[4] = system: Vesicular stomatitis virus; experiment: Antiviral activity against Vesicular stomatitis virus infected in mouse L929 cells assessed as inhibition of virus-induced cytopathic effect treated immediately after viral infection measured after 24 hrs; format: functional, organism-based; settings: L929, 24 h
Outline: (§4)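 VSV grown in EPT or L929 cells to about 10⁶ ID₅₀/0.1 mL. Compounds in serial double dilution were added to cell monolayers at 37 °C, 5% CO₂, either 24 h before infection (preventive) or immediately after it (therapeutic). VSV was then added and cultures held 24 h. Cytopathic effect was scored microscopically. IC₅₀ is reported as −lg molar concentration giving 50% inhibition of cytopathic action, with confidence interval at P < 0.05.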

[5] = system: Vesicular stomatitis virus; experiment: Antiviral activity against Vesicular stomatitis virus in EPT cells assessed as inhibition of virus-induced cytopathic effect treated 24 hrs before viral infection measured after 24 hrs; format: functional, organism-based; outline: as §4
[6] = Induction of IFN activity in pig EPT cells assessed as interferon titer at 1.5 uM after 24 hrs by microscopical method; format: functional, Sus scrofa
Outline: (§5)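 Compounds were added to murine fibroblast L929 or piglet testicular EPT cells. Supernatant was taken after 24 and 48 h at 37 °C, 5% CO₂. IFN titers in the supernatant were then determined on L929 and EPT cell cultures.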

[7] = system: Vesicular stomatitis virus; experiment: Antiviral activity against Vesicular stomatitis virus infected in EPT cells assessed as inhibition of virus-induced cytopathic effect treated immediately after viral infection measured after 24 hrs; format: functional, organism-based; outline: as §4
[8] = Selectivity index, CC50 for pig EPT cells to IC50 for Vesicular stomatitis virus treated 24 hrs before viral infection; format: functional; outline: as §3
L929 [9] = experiment: Induction of IFN activity in mouse L929 cells assessed as interferon titer at 1.1 uM after 24 hrs by microscopical method; format: functional; outline: as §5
[10] = system: Vesicular stomatitis virus; experiment: Antiviral activity against Vesicular stomatitis virus in mouse L929 cells assessed as inhibition of virus-induced cytopathic effect treated 24 hrs before viral infection measured after 24 hrs; format: functional, organism-based; outline: as §4
[11] = Selectivity index, CC50 for mouse L929 cells to IC50 for Vesicular stomatitis virus treated 24 hrs before viral infection; format: functional; outline: as §3
[12] = Selectivity index, CC50 for mouse L929 cells to IC50 for Vesicular stomatitis virus treated immediately after viral infection; format: functional; outline: as §3
[13] = Ratio of tilorone CC50 for […] EPT cells to IC50 for Vesicular stomatitis virus treated 24 hrs before viral infection over compound CC50 for […] EPT cells to IC50 for Vesicular stomatitis virus treated 24 hrs before viral infection
L929 [14] = experiment: as §2; format: cell-based; settings: l929; outline: as §1

SMILES	CC50 [1] [µM]	CC50 [2] [µM]	Ratio CC50/IC50 [3]	IC50 [4] [µM]	IC50 [5] [µM]	Activity [6]	IC50 [7] [µM]	Ratio CC50/IC50 [8]	Activity (L929 [9])	IC50 [10] [µM]	Ratio CC50/IC50 [11]	Ratio CC50/IC50 [12]	pCC50 [1]	Ratio [13]	pCC50 (L929 [14])
CCCCN(CC)CCn1c2ccccc2c2nc3ccccc3nc21	83.2	174	6	3.39	13.2	8	13.2	6	8	3.16	54	27			
c1ccc2nc3c(nc2c1)c1ccccc1n3CCN1CCCCCC1	132	145	17	3.8	2.69	32	7.94	49	64	1.29	110	62			
CCN(CC)CCOc1ccc2c(c1)C(=O)c1cc(OCCN(CC)CC)ccc1-2.Cl.Cl [TILORONE HYDROCHLORIDE]	107	112	10	13.8	1.32	32	13.5	80	32	1.45	80	10			
CC1CCN(CCn2c3ccccc3c3nc4ccccc4nc32)CC1		575	142	2.29	1.58	32	20	1783	8	1.62	358	78	2.55	20	
CCCCN(C)CCn1c2ccccc2c2nc3ccccc3nc21	204	562	43	2.34	3.02	32	4.79	68	16	1.45	388	41			
c1ccc2nc3c(nc2c1)c1ccccc1n3CCN1CCCC1	162	75.9	40	2.24	2.69	64	4.07	60	32	1.32	59	468			
CCN(CC)CCn1c2ccccc2c2nc3ccccc3nc21	457	646	76	2.19	3.39	32	6.17	139	64	1.29	499	79			
CCCN(CCC)CCn1c2ccccc2c2nc3ccccc3nc21	148	219	23	3.55	2.69	32	6.61	55	8	1.29	169	158			
CN1CCN(CCn2c3ccccc3c3nc4ccccc4nc32)CC1	81.3	97.7	17	4.79	1.45	32	4.68	57	4	1.38	71	46			
c1ccc2nc3c(nc2c1)c1ccccc1n3CCN1CCCCC1	933	178	164	2.57	2.88	32	5.62	323	64	1.35	132	224			
c1ccc2nc3c(nc2c1)c1ccccc1n3CCN1CCOCC1				4.47	1.62	16		1258	8	1.62	659	17	2.69	15	2.97
CC1CCCCN1CCn1c2ccccc2c2nc3ccccc3nc21 (stereo unspecified)	398	234	98	1.91	2.63	32	4.07	149	32	1.26	185	74			
CN(C)CCn1c2ccccc2c2nc3ccccc3nc21	81.3	91.2	9	11.2	1.45	32	9.55	56	16	1.45	63	58			
